# Experiments:
# [1] = target: Prothrombin (Homo sapiens, UniProt P00734); assay: Inhibitory activity against thrombin (IIa).
# In short: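 Human thrombin (0.28 nM) with H-D-Phe-Pip-Arg-p-nitroaniline (0.06 mM) in 50 mM Tris-HCl pH 8.0, 100 mM NaCl, 0.1% BSA. Immediate background read at 405 nm, then 60 min at room temperature before measuring p-nitroaniline release rate at 405 nm. Seven concentrations in duplicate; % inhibition versus control; IC50 by four-parameter logistic regression.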
# [2] = target: T1, Coagulation factor VII (Homo sapiens, UniProt P08709); assay: Inhibitory activity against tissue coagulation factor VII.
# T1 sequence (P08709 whole entry): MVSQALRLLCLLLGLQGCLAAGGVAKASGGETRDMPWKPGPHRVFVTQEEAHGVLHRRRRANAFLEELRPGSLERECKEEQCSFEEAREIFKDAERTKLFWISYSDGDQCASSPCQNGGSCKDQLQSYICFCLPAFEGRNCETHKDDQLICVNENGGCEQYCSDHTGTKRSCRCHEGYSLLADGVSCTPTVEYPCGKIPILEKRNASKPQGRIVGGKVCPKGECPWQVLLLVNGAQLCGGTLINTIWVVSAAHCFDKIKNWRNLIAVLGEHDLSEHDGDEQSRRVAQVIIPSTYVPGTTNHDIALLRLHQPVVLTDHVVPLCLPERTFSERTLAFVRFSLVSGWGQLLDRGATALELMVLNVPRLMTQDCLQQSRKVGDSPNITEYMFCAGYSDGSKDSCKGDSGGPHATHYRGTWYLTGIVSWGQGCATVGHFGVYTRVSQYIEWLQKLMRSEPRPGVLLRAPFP
# In short: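 Complex of recombinant soluble tissue factor (100 nM) and recombinant human Factor VIIa (2 nM). Substrate N-methylsulfonyl-D-Phe-Gly-Arg-p-nitroaniline at 0.4 mM in 5 mM CaCl2, 50 mM Tris-HCl pH 8.0, 100 mM NaCl, 0.1% BSA. Background A405 read first; after 60 min at room temperature, hydrolysis rate read at 405 nm. Duplicates at seven concentrations; IC50 is the duplicate average.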
# [3] = target: Thrombin and coagulation factor VII (Homo sapiens) (UniProt P00734+P08709); assay: Selectivity for coagulation factor VIIa over thrombin IIa.; format: protein assay
# [4] = target: Coagulation factor X (Homo sapiens, UniProt P00742); assay: Inhibitory activity against coagulation factor X.
# In short: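 Human Factor Xa (0.3 nM) with chromogenic substrate S-2765 (0.15 mM) in 50 mM Tris-HCl pH 8.0, 100 mM NaCl, 0.1% BSA. A405 background read taken at once, then 60 min at room temperature, then p-nitroaniline release rate at 405 nm. Duplicates at seven concentrations; % inhibition versus control; IC50 from four-parameter logistic fit, averaged over the duplicates.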
# Chain of Coagulation factor X (P00742 41-179 limits assumed): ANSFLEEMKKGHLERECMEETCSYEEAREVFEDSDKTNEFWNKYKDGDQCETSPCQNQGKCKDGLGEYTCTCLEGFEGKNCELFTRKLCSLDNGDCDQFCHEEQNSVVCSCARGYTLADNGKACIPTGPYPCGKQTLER
# Chain of Coagulation factor X (P00742 235-488 limits assumed): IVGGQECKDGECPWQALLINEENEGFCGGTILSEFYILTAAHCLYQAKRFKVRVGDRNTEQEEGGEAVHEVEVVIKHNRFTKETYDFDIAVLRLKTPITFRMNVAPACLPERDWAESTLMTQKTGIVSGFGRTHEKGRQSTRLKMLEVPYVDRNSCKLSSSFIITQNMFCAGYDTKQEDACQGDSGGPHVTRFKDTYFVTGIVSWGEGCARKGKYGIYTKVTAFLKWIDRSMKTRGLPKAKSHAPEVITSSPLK
IC50 [1] [nM],IC50 [2] [nM],Selectivity [3],IC50 [4] [nM],SMILES
12900,13700,1,2000,CS(=O)(=O)CC[C@H](NC(=O)[C@@H](Cc1ccccc1)NS(=O)(=O)Cc1ccccc1)C(=O)N[C@@H](CCCN=C(N)N)C(=O)c1nccs1
40,110,0.4,240,N=C(N)NCCC[C@H](NC(=O)[C@H](CO)NC(=O)[C@@H](Cc1ccccc1)NS(=O)(=O)Cc1ccccc1)C(=O)c1nccs1

# Source: ChEMBL document CHEMBL1145084, “Polymer-assisted solution-phase library synthesis and crystal structure of alpha-ketothiazoles as tissue factor VIIa inhibitors” (J Med Chem, 2003)
